Bioassay records (PubChem BioAssay)
GSTO1 counter: GSTO1 inhibition, counter-screen for RBBP9 inhibitors; P78417; recombinant GSTO1, activity-based probe fluorescence polarization; inhibition, % at 5.96 µM; 1.1% of 300,000 active;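 active means inhibition above the campaign mean inhibition plus 3 SD, cut at about 35% in these data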;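 further: 0% = GSTO1-1 with DMSO and 100% = wells lacking GSTO1-1 enzyme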
Target sequence (P78417 whole entry, looked up): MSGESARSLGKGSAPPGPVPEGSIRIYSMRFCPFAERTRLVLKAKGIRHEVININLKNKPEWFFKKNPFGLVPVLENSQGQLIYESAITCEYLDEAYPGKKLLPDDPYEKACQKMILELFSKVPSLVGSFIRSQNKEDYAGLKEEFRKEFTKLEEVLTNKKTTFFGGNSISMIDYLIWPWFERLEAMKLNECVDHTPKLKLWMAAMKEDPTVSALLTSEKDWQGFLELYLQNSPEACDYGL
TDP2 inh: blocks human TDP2 phosphodiesterase activity | O95551 | recombinant TDP2, T5PNP hydrolysis, p-nitrophenol absorbance 415 nm | inhibition, % at 12.8 µM | 0.34% of 370,000 active | AID 720702;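 active means inhibition above the mean of all tested compounds plus 3 SD, set per campaign, cut at about 25% in these data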;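 further: 0% = DMSO with enzyme and 100% = buffer with substrate but no TDP2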
Target sequence (O95551 whole entry, looked up): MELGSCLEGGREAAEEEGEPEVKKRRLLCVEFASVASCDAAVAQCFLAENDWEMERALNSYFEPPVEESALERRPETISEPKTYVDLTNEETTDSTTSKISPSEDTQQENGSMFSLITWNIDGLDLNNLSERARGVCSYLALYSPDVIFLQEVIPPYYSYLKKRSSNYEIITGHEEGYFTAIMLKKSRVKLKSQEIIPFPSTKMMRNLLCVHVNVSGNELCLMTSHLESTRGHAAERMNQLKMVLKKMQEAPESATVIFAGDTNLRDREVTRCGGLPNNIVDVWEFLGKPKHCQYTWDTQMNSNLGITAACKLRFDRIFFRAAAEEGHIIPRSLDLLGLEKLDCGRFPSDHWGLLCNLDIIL
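System – recombinant human TDP2 · Quantity – TDP2 enzyme at 120 nM final · Doses – single concentration, 12.8 µM nominal, with 1% DMSO · Incubation – 2 h at 37 °C · Measured by – epi absorbance of p-nitrophenol freed from T5PNP by hydrolysis · Read-out – % inhibition relative to enzyme-containing and enzyme-free wells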
PAD4 inh: blocks human protein arginine deiminase 4. 0.41% of 330,000 active. recombinant PAD4, RCA probe fluorescence polarization. AID 485272. inhibition, % at 6.36 µM. Q9UM07;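 active means percent inhibition above a cutoff equal to the mean of all tested compounds plus 3 SD, cut at about 15% in these data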;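 further: 0% = PAD4 with RCA probe and DMSO and 100% = probe without PAD4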
CTSL1 counter: cathepsin L1 inhibition, PFM18AAP counter-screen. recombinant F. hepatica cathepsin L1, Z-Leu-Arg-MCA fluorescence. inhibition, % at 5.96 µM. 0.49% of 300,000 active;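 active means inhibition above the mean of all tested compounds plus 3 SD, set per screening campaign, cut at about 17% in these data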;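 further: 0% = plate median of test compound wells and 100% = 1 µM Z-Phe-Ala-diazomethylketone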
GSTO1 confirm: GSTO1 (human) inhibition, confirmation; recombinant GSTO1, probe fluorescence polarization; shares compounds with GSTO1 counter; AID 2176; inhibition, % at 5.96 µM; 54% of 2,400 active;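 active means inhibition above the primary screen's cutoff, its mean inhibition plus 3 SD, cut at about 35% in these data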;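 further: loss of polarization as inhibitors block binding of rhodamine sulfonate ester activity probe; 0% = GSTO1 with DMSO and 100% = wells lacking GSTO1 enzyme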
GSTO1 recomb ABPP: inhibitors of recombinant human GSTO1 | shares compounds with GSTO1 counter | gel ABPP SE-Rh probe fluorescence | inhibition, % at 1 µM | 30% of 130 active | AID 463110;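 active means inhibition of the enzyme GSTO1 above about 75%, limit read from the data; inactive means inhibition below that limit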
Numbers without * were called inactive; . = no result shown; ! = repeats disagree. In the library only some 1.4% were active in any assay of this set; here they are far more common.

SMILES | GSTO1 counter | TDP2 inh | PAD4 inh | CTSL1 counter | GSTO1 confirm | others
CCCCCCCN(C(=O)CCl)c1cccc(C)c1 | 97* | 1 | 2 | 1 | 96* | GSTO1 recomb ABPP=73
Cc1ccc(NC(=O)c2cnccn2)c(C)c1 | 3 | -8 | -1 | -6 | .
C=Cc1ccc(N=Cc2c(O)ccc3ccccc23)cc1 | 30 | -19 | -14 | -3 | .
O=C(NCc1ccccc1)C1CCN(c2nc(-c3ccc(Br)cc3)cs2)CC1 | . | -6 | . | . | .
Clc1ccc(-c2nnc(SCc3nc(-c4ccccc4)no3)o2)cc1 | 40* | 4 | 0 | 1 | 46*
NC(=O)Nc1ccc(C(=O)OCC(=O)N(Cc2ccccc2)C2CCS(=O)(=O)C2)cc1 (stereo unspecified) | 1 | -1 | -1 | 6 | .
CC(=O)Nc1c(O)nc(SCC(=O)Nc2cccc(C)c2)[nH]c1=O | -2 | 6 | 0 | -1 | .
COc1cccc(Cn2cc(COC(=O)NCCc3ccccc3)nn2)c1 | . | 0 | . | . | .
CCN(CC)C(=O)CSc1nnc(-c2ccc(C(C)(C)C)cc2)n1-c1ccc(Cl)cc1 | . | 2 | . | . | .
CCCCCCCCCCCC1=C(O)C(=O)C=C(O)C1=O | 79* | . | -2 | 4 | 66*
COCCCNC(=O)C[C@H]1C[C@@]2(C(=O)OC)C(=C[C@H](C(C)C)O[C@@H]2C2CC2)N(Cc2ccc(Cl)cc2Cl)C1=O | . | -12 | . | . | .
COc1cccc(NC(=S)NCc2ccc3c(c2)cc(C)n3C)c1 | . | 4 | . | . | .
COc1ccc(NC(=S)NC(NC(=O)CCl)C(Cl)(Cl)Cl)c([N+](=O)[O-])c1 (stereo unspecified) | 92* | . | -4 | 8 | 97*
COc1cc([N+](=O)[O-])cc(/C=N/NC(=O)C(C)Nc2cccc3ccccc23)c1O (stereo unspecified) | -4 | -5 | -7 | -2 | .
CC(=O)N1CCc2[nH]c3ccc(C)cc3c2C1 | 54* | 7 | 7 | 51* | 2
COc1ccc(Cl)cc1C(=O)OCC(=O)N(C)CC(=O)Nc1ccc(F)cc1 | -3 | 5 | -3 | 0 | .
CC1(OC(=O)C2CCCC2)C(=O)C=C2C=C(c3ccsc3)N(C3CC3)C=C2C1=O (stereo unspecified) | 47* | 16 | 7 | 1 | 4
Cc1ccc(S(=O)(=O)c2ccc([N+](=O)[O-])o2)cc1 | . | 1 | . | . | .
O=C(NCc1ccccc1)c1c(Cl)nc(Cl)c(Cl)c1Cl | 41* | 9 | 0 | -2 | 58*
Cc1ccc(Cl)cc1NC(=O)CCC(=O)O | 64* | -5 | -3 | -7 | 7
COC(=O)c1cccc2c1NC(=O)C2=O | 51* | 19 | 2 | 17* | 1
COc1cc2c(cc1OC)C(c1cc(Br)ccc1F)N(C(=O)CCl)CC2 (stereo unspecified) | 86* | 5 | 0 | 89* | 96* | GSTO1 recomb ABPP=87*
COc1ccc(CN(C)C(=O)C2CSC3(C)CCC(=O)N23)c(OC)c1 (stereo unspecified) | . | 7 | . | . | .
CN1CCN(C2=C(Cl)C(=O)C(c3cnc(N4CCCCC4)s3)=C(Cl)C2=O)CC1 | 84* | . | 23* | -1 | 19
Cc1ccc(-n2c(N)c(C#N)c(-c3ccccc3)c(C#N)c2=O)cc1 | -7 | -5 | -8 | 2 | .
SMILES | GSTO1 counter | TDP2 inh | PAD4 inh | CTSL1 counter | GSTO1 confirm | others
O=C(O)Cc1cc(I)c(Oc2ccc(O)c(I)c2)c(I)c1 | 62* | . | -7 | 2 | 56*
COc1ccccc1CN(C)C(=O)C1CCCN(c2nc3ccccc3o2)C1 (stereo unspecified) | . | -6 | . | . | .
CCOC(=O)[C@@]12CCC3=C1N(CCC3)C(=O)[C@H](CC(=O)NCc1ccc(C)o1)C2 | . | 9 | . | . | .
N#Cc1ccccc1OCC(=O)Nc1c(C(=O)C2CC2)oc2ccccc12 | 81* | 13 | 0 | 6 | 98*
CC(CNc1ccccc1O)C(=O)O (stereo unspecified) | 45* | 11 | -7 | -2 | 7
Cc1c(C(=O)N2CCCCC2)c(S(=O)(=O)N2CCN(c3ccc(F)cc3)CC2)c(C)n1C | -3 | 4 | 6 | -1 | .
O=[N+]([O-])c1ccc(COc2cccc(CNc3ccc(F)cc3)c2)cc1 | 1 | -3 | -3 | -1 | .
O=C1c2ccccc2C(=O)c2c1oc(C(F)(F)F)c2C(=O)c1ccccc1 | 62* | 2 | 2 | 26* | 71*
O=S1(=O)c2ccc(N3CC[C@H](O)C3)cc2O[C@H]2CCN1C2 | . | -1 | . | . | .
CCOC(=O)[C@@]12CCCC3=C1N(CCC3)C(=O)[C@H]2CC(=O)NCc1cccc(C(F)(F)F)c1 | . | 5 | . | . | .
Cn1nc(C(=O)NCC2CCCO2)c2ccccc2c1=O (stereo unspecified) | 75* | -11 | 2 | -2 | 4
NC1=NC(=O)C(=Cc2ccccc2)S1 | . | -4 | . | . | .
CN1CCc2cccc3c2[C@@H]1Cc1ccc(O)c(O)c1-3 | 94* | . | -2 | 1 | 13
NS(=O)(=O)c1ccc(CCNC(=O)c2ccc([N+](=O)[O-])s2)cc1 | 50* | 4 | -16 | 5 | 7
COc1cc(-c2cc(=O)c3c(O)c(OC)c(OC)c(O)c3o2)ccc1O | 41* | 1 | -5 | 3 | 8
CN(O)/C=c1/ccc2c(n1)C(=O)C=CC=2 | 64* | -3 | -9 | 0 | 21
O=C(CSc1ccc(Cl)cc1)Nc1ccccc1 | . | -7 | . | . | .
CCOC(=O)N1CCN(C(=O)C[C@H]2C[C@@]3(C(=O)OCC)CCCC4=C3N(CCC4)C2=O)CC1 | . | 13 | . | . | .
N/C(=N/OC(=O)c1ccccc1Cl)c1ncc([N+](=O)[O-])s1 | 47* | 3 | 2 | -3 | 12
CCOC(=O)CSc1nnc(-c2cc(OC)c(OC)c(OC)c2)o1 | 6 | 3 | 3 | -5 | .
Oc1c(CN2CCN(c3ccccc3)CC2)cc(Br)c2cccnc12 | 38* | 7 | -4 | 8 | 4
CCCn1c(NC(=O)c2ccccc2)nc(Cc2ccccc2)c1-c1ccc(OC)cc1 | . | -4 | . | . | .
O=S1(=O)c2cccc3cccc(c23)N1CCBr | 45* | -14 | 0 | 5 | 51*
O=C(NCC(c1ccco1)N1CCCCC1)c1ccc(COc2ccc(Cl)cc2)cc1 (stereo unspecified) | . | 7 | . | . | .
C/C(C=NNC(=O)CSc1nc2ccccc2n1Cc1ccccc1Cl)=C\c1ccccc1 | . | -12 | . | . | .
CCCSc1nc2c(cnn2-c2ccccc2)c(=O)n1N | 8 | -7 | -2 | -4 | .
N#Cc1c(N2CCCC(O)C2)nc(N)c2c(N)nc3c(c12)CC(=O)N3C12CC3CC(CC(C3)C1)C2 (stereo unspecified) | 79* | 5 | 1 | 25* | 88*
